Reference: ChEMBL document CHEMBL1800018, “Discovery of a series of imidazo[4,5-b]pyridines with dual activity at angiotensin II type 1 receptor and peroxisome proliferator-activated receptor-γ” (J Med Chem, 2011)
Calls of active or inactive are those of the source. No cut-off for these calls is given here.

Experiments:
[1] = biological target: T1, Peroxisome proliferator-activated receptor delta (Homo sapiens) (UniProt Q03181); experiment: Transactivation of human PPARbeta
T1 sequence (whole entry): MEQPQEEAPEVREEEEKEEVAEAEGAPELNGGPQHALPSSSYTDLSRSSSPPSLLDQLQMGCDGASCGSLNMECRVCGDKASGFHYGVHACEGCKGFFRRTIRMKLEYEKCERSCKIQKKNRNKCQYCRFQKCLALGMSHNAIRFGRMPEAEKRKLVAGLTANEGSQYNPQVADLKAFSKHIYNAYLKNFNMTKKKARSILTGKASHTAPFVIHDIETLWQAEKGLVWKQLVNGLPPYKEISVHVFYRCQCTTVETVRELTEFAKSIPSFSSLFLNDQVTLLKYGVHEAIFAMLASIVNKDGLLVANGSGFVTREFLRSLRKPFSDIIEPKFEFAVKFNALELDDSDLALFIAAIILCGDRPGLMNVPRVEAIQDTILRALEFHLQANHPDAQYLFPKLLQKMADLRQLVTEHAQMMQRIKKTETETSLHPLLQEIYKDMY

[2] = AUC in SHR rat at 3 mg/kg, po; assay type: ADME, organism-based; parameters: dose 3 mg/kg, route oral; settings: plasma
Outline: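 SHR received a single oral dose of 1, 3 or 10 mg/kg. Systemic exposure was determined as plasma Cmax and AUC.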

[3] = AUC in ZDF rat at 3 mg/kg, po; assay type: ADME, organism-based; parameters: dose 3 mg/kg, route oral; settings: plasma
Outline: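 Male ZDF rats; satellite animals outside the efficacy groups were given oral doses of 3, 10 or 100 mg/kg. Plasma Cmax and AUC were calculated from these animals.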

Activity [1]: inactive
AUC [2]: 1280 ng·h/mL
AUC [3]: 4400 ng·h/mL
SMILES: CCc1nc2c(C)cc(CC(C)C)nc2n1[C@H]1CCc2cc(-c3ccccc3-c3nnn[nH]3)ccc21
